In the library only some 3.8% were active in any assay of this set; here they are far more common.
KCNQ1 act – potentiates or activates the human KCNQ1 potassium channel; P51787; CHO-K1 KCNQ1, thallium flux FluxOR fluorescence; hits give high values; B-score at 10 µM; 310,000 tested, 0.35% active; AID 2648;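 active = fluorescence ratio B-score, a plate-corrected score, at least three library SD, with initial intensity B-score within 5 SD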
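Medium – assay buffer, equal DMSO in all wells · Material – CHO-K1 cell line with stable KCNQ1 potassium channel expression · Signal – kinetic FluxOR thallium fluorescence, 10-s 1-Hz baseline, 110-s post-stimulus read · Compound – single concentration per compound, DMSO matched to controls · Schedule – 37 °C overnight plating, 90-min dark dye load, 20-min compound pretreatment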
hERG rescue – shields human hERG channel from block by proarrhythmic agents; CHO-hERG, FluxOR thallium flux, dofetilide IC70 present; activation (rescue from dofetilide block), less the hit threshold, % at 10 µM; 310,000 tested, 0.51% active; Q12809;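 active = activation above the mean of controls blocked by dofetilide plus 5 SD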;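 note: thallium influx through hERG after potassium depolarization seen as dye fluorescence rise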
KCNK9 inh – human KCNK9 channel inhibition; Q9NPC2; HEK293 KCNK9, FluxOR thallium flux fluorescence; hits give low values; B-score at 10 µM; 310,000 tested, 1.2% active;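 active = ratio B-score over 3 SD below the library mean, with starting fluorescence within 5 SD of its mean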;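 note: negative B-score means less thallium flux so channel inhibition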
Target sequence (Q9NPC2 whole entry, looked up): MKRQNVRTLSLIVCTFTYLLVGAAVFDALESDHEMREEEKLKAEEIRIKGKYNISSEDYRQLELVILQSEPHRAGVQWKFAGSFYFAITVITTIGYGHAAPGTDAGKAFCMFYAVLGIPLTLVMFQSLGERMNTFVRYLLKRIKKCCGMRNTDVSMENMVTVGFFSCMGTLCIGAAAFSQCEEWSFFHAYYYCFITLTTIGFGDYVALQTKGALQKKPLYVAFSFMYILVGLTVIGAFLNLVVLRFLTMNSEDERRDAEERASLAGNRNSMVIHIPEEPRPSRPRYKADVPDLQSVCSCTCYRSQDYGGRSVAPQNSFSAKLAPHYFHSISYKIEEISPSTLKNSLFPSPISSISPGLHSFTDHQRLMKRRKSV
KCNQ1 block – blocks the human KCNQ1 potassium channel; 310,000 tested, 1.3% active; B-score at 10 µM; CHO-K1 KCNQ1, FluxOR thallium flux fluorescence; hits give high values; P51787;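 active = compounds whose thallium flux B-score, printed positive for inhibition, exceeds three library SD while starting fluorescence stays within three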;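 note: channel opened by potassium depolarization with thallium stimulus after 20 min compound exposure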
Kir21 inh – Kir2.1 (mouse) channel inhibition. HEK293-Kir2.1, FluxOR thallium flux fluorescence; hits give low values. AID 1672. 310,000 tested, 0.85% active. B-score at 10 µM. P35561;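 active = fluorescence ratio B-score at or below minus 3 SD of library scores, with starting-brightness B-score within 2 SD, cut at about -4.2 in these data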;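 note: channel flux triggered by added potassium and thallium sulfate stimulus; B-score of peak minus minimum fluorescence over baseline after thallium stimulus; more negative B-score means stronger Kir2.1 block with less thallium influx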
KCNK3 inh – human KCNK3 channel inhibition, primary screen. O14649. CHO-KCNK3 thallium flux, FluxOR fluorescence; hits give low values. B-score at 10 µM. 340,000 tested, 0.84% active;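 active = B-score under library mean minus 4 SD, starting fluorescence ratio at most library mean plus 5 SD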;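 note: more negative B-score means stronger inhibition of thallium flux through KCNK3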
KCNK3 confirm – confirmation of human KCNK3 two-pore domain potassium channel inhibitors; CHO-KCNK3 thallium flux, FluxOR fluorescence; 0% buffer, 100% carvedilol maximal block; 2,400 tested, 99% active; shares compounds with KCNK3 inh; ratio percent of control, % at 10 µM;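 active = ratio percent of control, averaged over triplicates, above buffer control mean plus 5 SD, cut at about 64% in these data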;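 note: ratio is the fluorescence rise from min to max over baseline after thallium stimulus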
KCNK3 uninduced – counter-screen for KCNK3 inhibitors: effect in non-induced cells | shares compounds with KCNK3 inh | non-induced KCNK3 parental cells, FluxOR thallium flux; hits give low values | thallium flux ratio (lower = more inhibition) at 10 µM | 2,400 tested, 40% active | AID 651747;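 active = thallium flux ratio, averaged over three wells, more than 5 SD below the buffer control mean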;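 note: host cells are CHO cells without KCNK3 induction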
Each line names hits and unclear results; the compound was inactive in the other large screens (follow-up assays come after a bar, where shown).

COc1ccc(C2CC(=O)c3sc(NC(C)=O)nc3C2)cc1 (stereo not given)	none
Cc1ccc(C)c(OCCNc2ncccc2[N+](=O)[O-])c1	KCNK3 inh -12 | KCNK3 confirm 102 | KCNK3 uninduced inactive
CS(=O)(=O)N(CC(O)Cn1c2ccccc2c2ccccc21)c1ccccc1 (stereo not given)	none
COc1cccc2cc(C(C)N(CCCN3CCOCC3)C(=S)Nc3ccc(C)cc3)oc12 (stereo not given)	KCNK3 inh -9.5 | KCNK3 confirm 105.3 | KCNK3 uninduced inactive
CCOc1ccc2[nH]c3c(NCCOC)ncnc3c2c1	none
COc1ccc([N+](=O)[O-])cc1NS(=O)(=O)c1cccc(C(=O)OC2CCOC2=O)c1 (stereo not given)	none (no result: KCNQ1 act, hERG rescue, KCNK9 inh, KCNQ1 block, Kir21 inh)
CCCC[C@@H]1C=C(C(=O)O)[C@H](c2ccc(Br)cc2)N1S(=O)(=O)c1ccc(C)cc1	none (no result: KCNQ1 act, hERG rescue, KCNK9 inh, KCNQ1 block, Kir21 inh)
c1ccc(SCc2cc(-c3ccccc3)no2)cc1	KCNK3 inh -10 | KCNK3 confirm 100 | KCNK3 uninduced inactive
CC1CCc2sc(C(=O)NC3CCCCC3)cc2C1 (stereo not given)	none (no result: KCNQ1 act, hERG rescue, KCNK9 inh, KCNQ1 block, Kir21 inh)
O=C(Nc1ccc(Cl)cc1)N1CCC(c2nc(-c3ccccc3Cl)no2)CC1	KCNK3 inh -8.71 | KCNK3 confirm 108.3 | KCNK3 uninduced 0.137
O=C(CC(c1ccccc1)c1ccccc1)Nc1ccc(Cl)cn1	KCNK3 inh -8.9 | KCNK3 confirm 109 | KCNK3 uninduced inactive
CCCN1CCc2c(sc(NC(=O)c3ccc(S(=O)(=O)N4CCN(C(=O)OCC)CC4)cc3)c2C(N)=O)C1	KCNQ1 block 6, KCNK3 inh -11 | KCNK3 confirm 125 | KCNK3 uninduced 0.093
CCC(C)NC(=O)CNC(=O)c1nn(-c2ccc(OC)cc2OC)c(=O)c2ccccc12 (stereo not given)	none
Cc1ccc2nc(C)cc(C(=O)N3CCCC(CO)(Cc4ccccc4C)C3)c2c1 (stereo not given)	none
CCOc1ccc(NC(=O)CN(C)C(=O)CCCOc2ccc(Cl)c(C)c2)cc1OCC	KCNK3 inh -9.9 | KCNK3 confirm 93 | KCNK3 uninduced inactive
O=C(c1c[nH]c(C(=O)C(Cl)(Cl)Cl)c1)c1ccc(F)cc1Cl	KCNQ1 act 8, KCNK3 inh -10.6 | KCNK3 confirm 87.7 | KCNK3 uninduced inactive
CC(=O)N1CCN(S(=O)(=O)c2cccc(C(=O)NCc3ccc(F)cc3)c2)CC1	none (no result: KCNQ1 act, hERG rescue, KCNK9 inh, KCNQ1 block, Kir21 inh)
CCOC(=O)c1cnc2ccc(OC)cc2c1Nc1ccc2c(c1)OCCO2	KCNK3 inh -12 | KCNK3 confirm 135 | KCNK3 uninduced 0.16
Cc1ccc(-c2[nH]ncc2C(=O)c2ccc(Br)cc2)c(O)c1	none
COc1ccc(CN(C)C(C)C(=O)Nc2cccc3ccccc23)cc1 (stereo not given)	KCNK3 inh -9.7 | KCNK3 confirm 121 | KCNK3 uninduced 0.16
COc1ccc(CC(=O)NNC(=O)COc2ccc(F)cc2)cc1S(=O)(=O)N1CCOCC1	none (no result: KCNQ1 act, hERG rescue, KCNK9 inh, KCNQ1 block, Kir21 inh)
COc1cccc(/C=N/Nc2ccc(S(=O)(=O)O)cc2)c1O	none
CCc1ccc(NC(=O)CN(c2ccccc2)S(=O)(=O)N(C)C)cc1	KCNK3 inh -10 | KCNK3 confirm 103 | KCNK3 uninduced inactive
Cc1[nH]n(-c2ccccc2)c(=O)c1N=Nc1cccc(C(=O)O)c1	none
O=C(COC(=O)CNS(=O)(=O)c1cccc(Br)c1)NC(=O)Nc1ccc2c(c1)OCCO2	none (no result: KCNQ1 act, hERG rescue, KCNK9 inh, KCNQ1 block, Kir21 inh)
Cc1ccccc1NC1=C(Cl)C(=O)OC1OC(=O)c1ccccc1C (stereo not given)	KCNK3 inh -11.7 | KCNK3 confirm 127.7 | KCNK3 uninduced 0.11
CCN1C(=O)/C(=C\c2ccco2)C(C(=O)OC)=C1C	none
CCn1c(CCNC(=O)c2ccc(C)cc2)nnc1SCc1ccc(Cl)c(Cl)c1	none
c1ccc(COn2nnc3ccccc32)c(COn2nnc3ccccc32)c1	Kir21 inh -5.7, KCNK3 inh -9.7 | KCNK3 confirm 102 | KCNK3 uninduced inactive
